Molecules are shown by their SMILES.

Data set [1] has as its target Cystic fibrosis transmembrane conductance regulator (Homo sapiens, UniProt P13569, F508DEL). Kind of data set: Potentiation of human CFTR F508del mutant expressed in mouse NIH-3T3 cells after 30 mins by fluorescent voltage sensing optical assay. Format: cell-based, NIH3T3. In outline:
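NIH-3T3 fibroblasts stably expressing human F508del-CFTR were held 16–24 h at 27 °C to correct misfolding. Cells were washed in NaCl/HEPES bath, pH 7.4, then loaded with voltage-sensing dyes plus compound for 30 min at room temperature. Cl−-free bath with forskolin was added once, and membrane potential change was read by fluorescence. EC50 is mean ± SD of at least three determinations.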

For data set [2], the system named is Cystic fibrosis transmembrane conductance regulator (Homo sapiens), P13569 [F508del]. Description: Potentiation of human CFTR F508del mutant expressed in mouse NIH-3T3 cells at 30 uM after 30 mins by fluorescent voltage sensing optical assay relative to VRT-532. The format is cell-based. The note with it: NIH3T3. Put shortly:
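Same F508del-CFTR NIH-3T3 membrane-potential assay: 27 °C correction for 16–24 h, dye plus compound for 30 min at room temperature, then forskolin in Cl−-free bath. Compounds below 50% activity at 30 μM were not titrated. Their response at 30 μM is given as % of VRT-532.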

The target in another data set is Cytochrome P450 2E1 (Homo sapiens, UniProt P05181). Kind of data set: Inhibition of CYP2E1 (unknown origin). Format: ADME.
Chain of Cytochrome P450 2E1 (P05181 whole entry): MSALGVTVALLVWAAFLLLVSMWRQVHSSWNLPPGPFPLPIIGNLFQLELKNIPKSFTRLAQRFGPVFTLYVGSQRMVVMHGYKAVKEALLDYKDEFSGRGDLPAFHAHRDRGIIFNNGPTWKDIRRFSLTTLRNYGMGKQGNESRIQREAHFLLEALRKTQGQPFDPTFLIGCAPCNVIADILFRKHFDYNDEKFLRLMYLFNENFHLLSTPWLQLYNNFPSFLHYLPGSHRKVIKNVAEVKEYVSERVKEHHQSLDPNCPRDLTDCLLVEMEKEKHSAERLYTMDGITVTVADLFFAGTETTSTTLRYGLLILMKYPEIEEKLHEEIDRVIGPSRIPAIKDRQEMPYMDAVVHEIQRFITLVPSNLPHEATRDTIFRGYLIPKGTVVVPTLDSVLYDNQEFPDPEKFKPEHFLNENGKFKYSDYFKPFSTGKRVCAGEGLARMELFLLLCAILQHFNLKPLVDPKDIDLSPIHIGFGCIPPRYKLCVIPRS
Data set [3] can be described thus: Clearance in mouse at 3 mg/kg, iv. The format is ADME, organism-based. The note with it: in vivo. On the set-up: dose 3 mg/kg, route intravenous. Put shortly:
(§1)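 Animals (n = 3/group; male mouse, Sprague-Dawley rat, beagle dog, cynomolgus monkey) got a single iv dose in dimethyl isosorbide/ethanol/PEG400/D5W (10%/15%/35%/40%) at 1 mL/kg. Heparinized blood was drawn via an indwelling carotid cannula from predose to 48 h. Plasma was assayed by LC/MS/MS (LLOQ 1 ng/mL, linear 1–2500 ng/mL). Parameters came from noncompartmental analysis of mean profiles using measured doses.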

A short description of data set [4]: Half life in mouse at 3 mg/kg, iv. Format: ADME, organism-based. On the set-up: dose 3 mg/kg, route intravenous. The note with it: in vivo. Put shortly:
as §1

Data set [5] in a line: Volume of distribution at steady state in mouse at 3 mg/kg, iv. The format is ADME, organism-based. Also noted: dose 3 mg/kg, route intravenous. The note with it: in vivo, read-out: Vdss. In outline:
as §1

Data set [6] can be described thus: Half life in beagle dog at 0.9 mg/kg, iv. The format is ADME, organism-based, Canis lupus familiaris. Also noted: dose 0.9 mg/kg, route intravenous. The note with it: in vivo. In outline: as §1
Data set [7] is described as follows: Volume of distribution at steady state in beagle dog at 0.9 mg/kg, iv. The format is ADME, organism-based, Canis lupus familiaris. The note with it: in vivo, read-out: Vdss. On the set-up: dose 0.9 mg/kg, route intravenous. In outline:
as §1

Data set [8] in a line: Clearance in Cynomolgus monkey at 0.8 mg/kg, iv. The format is ADME, organism-based, Macaca fascicularis. On the set-up: dose 0.8 mg/kg, route intravenous. The note with it: in vivo. Put shortly:
as §1

Data set [9] can be described thus: Half life in Cynomolgus monkey at 0.8 mg/kg, iv. Format: ADME, organism-based, Macaca fascicularis. Also noted: dose 0.8 mg/kg, route intravenous. The note with it: in vivo. In outline: as §1
Data set [10] can be described thus: Volume of distribution at steady state in Cynomolgus monkey at 0.8 mg/kg, iv. The format is ADME, organism-based, Macaca fascicularis. Also noted: dose 0.8 mg/kg, route intravenous. The note with it: in vivo, read-out: Vdss. In outline: as §1
The nature of data set [11]: AUC (0 to infinity) in Sprague-Dawley rat at 3 mg/kg, po. Format: ADME, organism-based. Also noted: time infinity, dose 3 mg/kg, route oral. The note with it: plasma. Put shortly:
(§2)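 Single oral dose, n = 3/group. Heparinized carotid-cannula blood was sampled at predose, 0.25, 0.5, 1, 1.5, 2, 4, 8, 12 and 24 h. Plasma levels were measured by LC/MS/MS (LLOQ 1 ng/mL). AUC and bioavailability were derived by noncompartmental analysis of mean concentration–time profiles against the iv arm.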

For data set [12], the system named is Canis familiaris. Description: Oral bioavailability in beagle dog at 3.8 mg/kg. The note with it: in vivo.
The subject of data set [13] is Canis familiaris. Kind of data set: AUC (0 to infinity) in beagle dog at 3.8 mg/kg, po. The note with it: in vivo.
Data set [14] can be described thus: AUC (0 to infinity) in Sprague-Dawley rat at 1.29 mg/kg, iv. The format is ADME, organism-based. On the set-up: dose 1.29 mg/kg, route intravenous, time infinity. The note with it: plasma. In outline:
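Male Sprague−Dawley rats, n = 3/group, single iv dose in dimethyl isosorbide/ethanol/PEG400/D5W (10%/15%/35%/40%) at 1 mL/kg. Carotid cannula blood at predose, 5, 15, 30, 45 min and 1, 2, 4, 6, 8, 12, 24, 36, 48 h. Plasma levels by LC/MS/MS (LLOQ 1 ng/mL, linear 1–2500 ng/mL). Noncompartmental analysis of mean profiles using measured doses.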

Data set [15] in a line: Clearance in Sprague-Dawley rat at 1.29 mg/kg, iv. On the set-up: dose 1.29 mg/kg, route intravenous. The format is ADME, organism-based. The note with it: in vivo. In outline:
as §1

A short description of data set [16]: Half life in Sprague-Dawley rat at 1.29 mg/kg, iv. The format is ADME, organism-based. On the set-up: dose 1.29 mg/kg, route intravenous. The note with it: in vivo. In outline: as §1
Data set [17] in a line: Volume of distribution at steady state in Sprague-Dawley rat at 1.29 mg/kg, iv. The note with it: in vivo, read-out: Vdss. Format: ADME, organism-based. Also noted: dose 1.29 mg/kg, route intravenous. Put shortly: as §1
Data set [18] can be described thus: Binding affinity to ligand-gated chloride channel (unknown origin). On the set-up: species or system Homo sapiens.
Data set [19] can be described thus: Clearance in Sprague-Dawley rat at 2.5 mg/kg, iv. The format is ADME, organism-based. Also noted: dose 2.5 mg/kg, route intravenous. The note with it: in vivo. In outline:
as §1

A short description of data set [20]: Half life in Sprague-Dawley rat at 2.5 mg/kg, iv. Format: ADME, organism-based. Also noted: dose 2.5 mg/kg, route intravenous. The note with it: in vivo. In outline:
as §1

Data set [21] is described as follows: Volume of distribution at steady state in Sprague-Dawley rat at 2.5 mg/kg, iv. Format: ADME, organism-based. On the set-up: dose 2.5 mg/kg, route intravenous. The note with it: in vivo, read-out: Vdss. Put shortly: as §1
Data set [22] can be described thus: Oral bioavailability in Sprague-Dawley rat at 2.5 mg/kg. The format is ADME, organism-based. The note with it: in vivo. Put shortly:
as §2

Data set [23] is described as follows: Clearance in beagle dog at 1 mg/kg, iv. Also noted: dose 1 mg/kg, route intravenous. The note with it: in vivo. Format: ADME, organism-based, Canis lupus familiaris. Put shortly:
as §1

A short description of data set [24]: Half life in beagle dog at 1 mg/kg, iv. Format: ADME, organism-based, Canis lupus familiaris. Also noted: dose 1 mg/kg, route intravenous. The note with it: in vivo. In outline: as §1
Data set [25] can be described thus: Volume of distribution at steady state in beagle dog at 1 mg/kg, iv. The format is ADME, organism-based, Canis lupus familiaris. Also noted: dose 1 mg/kg, route intravenous. The note with it: in vivo, read-out: Vdss. In outline:
as §1

Data set [26] addresses GABA-A receptor; benzodiazepine site (Homo sapiens). Kind of data set: Binding affinity to GABAA receptor (unknown origin).

Chain of Cystic fibrosis transmembrane conductance regulator (Homo sapiens), P13569 [F508del] (P13569 as listed by the source): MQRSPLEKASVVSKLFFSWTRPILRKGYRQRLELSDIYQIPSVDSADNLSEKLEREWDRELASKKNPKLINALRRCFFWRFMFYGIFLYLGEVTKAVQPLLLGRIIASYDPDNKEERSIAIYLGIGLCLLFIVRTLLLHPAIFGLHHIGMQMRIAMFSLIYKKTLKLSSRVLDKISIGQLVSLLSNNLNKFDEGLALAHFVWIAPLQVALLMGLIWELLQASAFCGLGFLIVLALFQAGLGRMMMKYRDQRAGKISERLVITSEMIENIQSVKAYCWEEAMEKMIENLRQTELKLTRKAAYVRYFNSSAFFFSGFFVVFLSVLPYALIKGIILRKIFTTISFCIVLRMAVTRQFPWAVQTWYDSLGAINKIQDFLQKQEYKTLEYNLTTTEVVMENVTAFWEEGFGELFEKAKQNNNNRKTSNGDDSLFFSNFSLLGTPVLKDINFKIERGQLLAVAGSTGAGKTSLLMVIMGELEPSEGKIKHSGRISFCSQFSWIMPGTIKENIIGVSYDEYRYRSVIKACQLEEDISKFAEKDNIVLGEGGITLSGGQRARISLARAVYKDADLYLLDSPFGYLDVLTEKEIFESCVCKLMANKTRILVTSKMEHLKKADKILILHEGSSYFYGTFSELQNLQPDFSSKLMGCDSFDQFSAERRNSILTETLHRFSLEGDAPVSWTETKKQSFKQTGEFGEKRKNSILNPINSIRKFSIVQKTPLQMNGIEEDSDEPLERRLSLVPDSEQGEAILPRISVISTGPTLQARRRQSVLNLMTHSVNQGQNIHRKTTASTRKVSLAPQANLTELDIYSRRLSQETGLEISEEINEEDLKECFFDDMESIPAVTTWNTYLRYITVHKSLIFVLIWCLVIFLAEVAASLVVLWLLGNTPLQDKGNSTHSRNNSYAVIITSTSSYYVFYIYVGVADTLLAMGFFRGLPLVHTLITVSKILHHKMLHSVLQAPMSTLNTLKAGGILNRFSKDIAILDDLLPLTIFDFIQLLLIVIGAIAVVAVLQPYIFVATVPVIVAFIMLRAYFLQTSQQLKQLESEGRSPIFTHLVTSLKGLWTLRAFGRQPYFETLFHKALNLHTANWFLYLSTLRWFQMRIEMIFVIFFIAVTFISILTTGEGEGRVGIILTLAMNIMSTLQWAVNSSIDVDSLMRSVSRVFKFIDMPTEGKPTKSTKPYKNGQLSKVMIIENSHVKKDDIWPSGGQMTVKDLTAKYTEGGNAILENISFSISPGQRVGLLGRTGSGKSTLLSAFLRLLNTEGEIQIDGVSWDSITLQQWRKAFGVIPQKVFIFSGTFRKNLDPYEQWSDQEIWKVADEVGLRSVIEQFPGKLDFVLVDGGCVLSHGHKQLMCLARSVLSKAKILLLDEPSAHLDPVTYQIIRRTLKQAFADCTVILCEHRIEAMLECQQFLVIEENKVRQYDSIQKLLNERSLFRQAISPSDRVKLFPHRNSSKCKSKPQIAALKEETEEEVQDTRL
Chain of Cystic fibrosis transmembrane conductance regulator (P13569 as listed by the source): as above

On to `O=C(Nc1ccc2c(c1)NCC2)c1c[nH]c2ccccc2c1=O`, for which the EC50 in data set [1] was determined as 400 nM.

Take `O=C(Nc1ccc2cn[nH]c2c1)c1c[nH]c2ccccc2c1=O`: the 50% effective concentration (EC50) in data set [1] was 5600 nM.

On to `O=C1Cc2ccc(NC(=O)c3c[nH]c4ccccc4c3=O)cc2N1`, for which the Activity in [2] came out at 21%.

As to `CC(C)(C)c1cc(C(C)(C)C)c(NC(=O)c2c[nH]c3ccccc3c2=O)cc1O` [IVACAFTOR], the EC50 in data set [1] was 3 nM. The molecule also had an IC50 on Cytochrome P450 2E1 of over 20000 nM. The clearance in [3] amounted to 20 mL/min/kg; in data set [8] it was 7.4 mL/min/kg. Besides, the half-life in data set [4] was 1.3 h; in data set [6] it was 13 h; in [9] it was 6.7 h. The Vd amounted to 2.8 L/kg in data set [5], 0.7 L/kg in data set [7] and 2.2 L/kg in [10]. Further, in [11], the area under the curve AUC(0-inf) was 4800 ng·h/mL. This molecule also showed a F with Canis familiaris [12] of 43%. For the same molecule, the area under the curve (AUC) in the data set with Canis familiaris [13] was determined as 13500 ng·h/mL.

On to `CCc1ccccc1NC(=O)c1c[nH]c2ccccc2c1=O`, for which, in data set [1], the EC50 was determined as 200 nM.

Consider `CC(=O)Nc1cc(NC(=O)c2c[nH]c3ccccc3c2=O)ccc1C(C)(C)C`, for which the Activity in data set [2] amounted to 24%.

On to `CCCc1ccc(NC(=O)c2c[nH]c3ccccc3c2=O)cc1N`, for which the EC50 in data set [1] worked out at 400 nM.

Turning to `O=C(c1ccc2ccccc2c1O)N(Cc1ccccc1)Cc1ccccc1`, the EC50 in [1] is 3500 nM.

Turning to `N#CCc1ccccc1NC(=O)c1c[nH]c2ccccc2c1=O`, the EC50 in data set [1] turned out to be 8500 nM.

With `CC(C)(C)c1ccc(NC(=O)c2c[nH]c3ccccc3c2=O)cc1O`, in [1], the EC50 stood at 3 nM. For the same molecule, in [14], the AUC(0-inf) was determined as 260 ng·h/mL. The same molecule returned a clearance in [15] of 85.6 mL/min/kg. The molecule further showed a half-life in data set [16] of 0.7 h. Moreover, the Vd in data set [17] stood at 2.9 L/kg.

In the case of `COC(=O)Nc1cc(NC(=O)c2c[nH]c3ccccc3c2=O)ccc1C(C)(C)C`, the EC50 in [1] worked out at 3500 nM.

For `O=C(c1cnc2ccccn2c1=O)N(Cc1ccccc1)Cc1ccccc1`, in data set [2], the Activity was 10%.

With `CCc1cc2cc[nH]c2cc1NC(=O)c1c[nH]c2ccccc2c1=O`, the EC50 in data set [1] came out at 20 nM.

For `CC(C)(C)c1cc(C(F)(F)F)c(NC(=O)c2c[nH]c3ccccc3c2=O)cc1O`, the concentration giving a half-maximal response (EC50) in data set [1] was found to be 3 nM.

On to `Nc1cccc(NC(=O)c2c[nH]c3ccccc3c2=O)c1`, for which the EC50 in [1] was 6900 nM.

In the case of `O=C(c1c[nH]c2ccccc2c1=O)N(Cc1ccccc1)Cc1ccccc1`, the EC50 in data set [1] came out at 2100 nM.

Regarding `CC(C)(C)c1ccc(NC(=O)c2c[nH]c3ccccc3c2=O)cc1C(=O)O`, the Activity in data set [2] turned out to be 13%.

Turning to `CC(C)(C)c1ccc(NC(=O)c2c[nH]c3ccccc3c2=O)cc1`, in [1], the 50% effective concentration (EC50) was found to be 100 nM.

On to `O=C(Nc1ccc2cc[nH]c2n1)c1c[nH]c2ccccc2c1=O`, for which the Activity in data set [2] amounted to 13%.

As to `CC(C)(C)c1ccc(NC(=O)c2c[nH]c3ccccc3c2=O)cc1S(N)(=O)=O`, in [1], the EC50 came out at 5100 nM.

For `CC(C)c1ccccc1NC(=O)c1c[nH]c2ccccc2c1=O`, the EC50 in data set [1] worked out at 200 nM.

Turning to `Cn1ccc2ccc(NC(=O)c3c[nH]c4ccccc4c3=O)cc21`, the EC50 in [1] was found to be 6400 nM.

In the case of `O=c1c(S(=O)(=O)Nc2ccc3cc[nH]c3c2)c[nH]c2ccccc12`, the Activity in data set [2] worked out at 1%.

On to `O=C(Nc1ccc2cc[nH]c2c1)c1c[nH]c2ccccc2c1=O`, for which the EC50 in [1] stood at 100 nM. Moreover, the half-maximal inhibitory concentration (IC50) in [18] and in data set [26] was 100 nM throughout. Also, the clearance in data set [19] worked out at 28 mL/min/kg; in data set [23], 17 mL/min/kg. Moreover, the half-life in data set [20] was 1.3 h; in [24], 0.9 h. Also, the Vd is 2.4 L/kg in data set [21] and 1.6 L/kg in [25]. The molecule further yielded a bioavailability in data set [22] of 11%.

In general, EC50 refers to the concentration at which the effect is half-maximal. A word on the IC50: it is the midpoint of a concentration-inhibition curve. By clearance is commonly meant the rate of elimination divided by the concentration. For orientation: half-life means the time in which the quantity being followed falls by half. The AUC(0-inf) is total exposure, with the tail of the curve extrapolated. What is called AUC is concentration integrated over time. The term bioavailability denotes dose-corrected exposure relative to a reference, in per cent.

The values are drawn from ChEMBL document CHEMBL3352164, “Discovery of N-(2,4-di-tert-butyl-5-hydroxyphenyl)-4-oxo-1,4-dihydroquinoline-3-carboxamide (VX-770, ivacaftor), a potent and orally bioavailable CFTR potentiator” (J Med Chem, 2014).
